Measured values from ChEMBL document CHEMBL1765020, “Synthesis and structure-affinity relationships of novel dibenzylideneacetone derivatives as probes for β-amyloid plaques” (J Med Chem, 2011).
pKi: −log10 of the molar value. The source made the active and inactive calls. The calls are words filed in the database; no cut-off is given here.

Key:
[1] = Displacement of [125I]IMPY from amyloid beta (1 to 42) aggregate after 2 hrs by gamma counting
Procedure, shortened: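 Competition binding in 1 mL PBS (0.2 M, pH 7.4). Aggregated Aβ1-42 fibrils (60 nM final) with [125I]IMPY and inhibitor at 10^-5 to 10^-10 M, added in ethanol. Nonspecific binding was defined with 1 μM IMPY. Incubated 2 h at 37 °C with shaking, then vacuum-filtered through glass fibre filters and the bound fraction gamma-counted. IC50 was converted to Ki by Cheng-Prusoff; triplicate, mean ± SD.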

[2] = biological target: Amyloid-beta precursor protein (Homo sapiens) (UniProt P05067); test: Binding affinity to amyloid beta (1 to 42) aggregate in cortex of Alzheimer disease patient brain by autoradiography; details: tested as the 125I-labelled form
Chain of Amyloid-beta precursor protein (Homo sapiens) (P05067 whole entry): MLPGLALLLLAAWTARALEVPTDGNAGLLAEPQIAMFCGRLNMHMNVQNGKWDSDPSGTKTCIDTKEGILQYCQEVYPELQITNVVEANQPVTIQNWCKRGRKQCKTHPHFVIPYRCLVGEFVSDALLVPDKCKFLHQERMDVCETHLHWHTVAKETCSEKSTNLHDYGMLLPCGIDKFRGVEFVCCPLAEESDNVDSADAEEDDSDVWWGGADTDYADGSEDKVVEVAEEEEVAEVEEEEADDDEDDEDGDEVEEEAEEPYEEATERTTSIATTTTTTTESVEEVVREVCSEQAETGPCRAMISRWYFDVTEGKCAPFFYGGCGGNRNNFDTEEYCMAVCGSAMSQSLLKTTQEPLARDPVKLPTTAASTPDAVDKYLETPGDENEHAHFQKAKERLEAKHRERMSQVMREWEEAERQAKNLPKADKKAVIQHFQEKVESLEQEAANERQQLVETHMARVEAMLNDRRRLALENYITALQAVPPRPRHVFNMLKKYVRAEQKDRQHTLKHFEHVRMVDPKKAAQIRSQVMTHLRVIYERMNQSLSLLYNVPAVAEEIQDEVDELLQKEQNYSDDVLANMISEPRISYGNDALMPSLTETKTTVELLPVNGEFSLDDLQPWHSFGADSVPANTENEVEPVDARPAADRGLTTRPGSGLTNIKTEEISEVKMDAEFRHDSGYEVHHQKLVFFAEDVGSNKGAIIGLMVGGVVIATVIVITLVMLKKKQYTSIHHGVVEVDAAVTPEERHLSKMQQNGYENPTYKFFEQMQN
Procedure, shortened: (§1)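 Human postmortem temporal-lobe paraffin sections were used: AD patient and normal control (person). They were deparaffinized (xylene, graded ethanol), held 30 min in PBS 0.2 M pH 7.4, incubated 1 h at room temperature with radiotracer (5 μCi/100 μL), washed 3 min in 40% ethanol, rinsed, dried and exposed to an imaging plate overnight.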

[3] = biological target: Amyloid-beta precursor protein (Homo sapiens) (UniProt P05067); test: Binding affinity to amyloid beta (1 to 42) aggregate in white matter of Alzheimer disease patient brain by autoradiography; assay type: tissue-based; details: tested as the 125I-labelled form; procedure, shortened: as §1
[4] = biological target: Amyloid-beta precursor protein (Homo sapiens) (UniProt P05067); test: Binding affinity to amyloid beta (1 to 42) aggregate in cortex of Alzheimer disease patient brain by immunohistochemical staining using amyloid beta antibody BC05; details: tested as the 125I-labelled form
Procedure, shortened: (§2)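 Plaque presence and location in the AD patient temporal-lobe sections were confirmed by immunohistochemistry with monoclonal anti-Aβ1-42 antibody BC05.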

[5] = biological target: Amyloid-beta precursor protein (Homo sapiens) (UniProt P05067); test: Binding affinity to amyloid beta (1 to 42) aggregate in white matter of Alzheimer disease patient brain by immunohistochemical staining using amyloid beta antibody BC05; assay type: tissue-based; details: tested as the 125I-labelled form; procedure, shortened: as §2

In the case of `CNc1ccc(/C=C/C(=O)/C=C/c2ccc(I)cc2)cc1`, the pKi [1] was 8.55, the Activity [2] was “Active” and the Activity [3] was “Active”. The Activity [4] was “Active” and the Activity [5] was “Active”.
